Assay results taken from publication PMC6570502 (Chembiochem : a European journal of chemical biology, 2019).
Changes are numbered by the printed parent chain.

Assays:
[1] = target: T1, KDM4A S288A mutant (Homo sapiens, UniProt O75164, S288A); test: MALDI demethylase assay, H3K9me3 substrate peptide, S288A mutant; format: biochemical
T1 sequence (O75164 1-1064 S288A): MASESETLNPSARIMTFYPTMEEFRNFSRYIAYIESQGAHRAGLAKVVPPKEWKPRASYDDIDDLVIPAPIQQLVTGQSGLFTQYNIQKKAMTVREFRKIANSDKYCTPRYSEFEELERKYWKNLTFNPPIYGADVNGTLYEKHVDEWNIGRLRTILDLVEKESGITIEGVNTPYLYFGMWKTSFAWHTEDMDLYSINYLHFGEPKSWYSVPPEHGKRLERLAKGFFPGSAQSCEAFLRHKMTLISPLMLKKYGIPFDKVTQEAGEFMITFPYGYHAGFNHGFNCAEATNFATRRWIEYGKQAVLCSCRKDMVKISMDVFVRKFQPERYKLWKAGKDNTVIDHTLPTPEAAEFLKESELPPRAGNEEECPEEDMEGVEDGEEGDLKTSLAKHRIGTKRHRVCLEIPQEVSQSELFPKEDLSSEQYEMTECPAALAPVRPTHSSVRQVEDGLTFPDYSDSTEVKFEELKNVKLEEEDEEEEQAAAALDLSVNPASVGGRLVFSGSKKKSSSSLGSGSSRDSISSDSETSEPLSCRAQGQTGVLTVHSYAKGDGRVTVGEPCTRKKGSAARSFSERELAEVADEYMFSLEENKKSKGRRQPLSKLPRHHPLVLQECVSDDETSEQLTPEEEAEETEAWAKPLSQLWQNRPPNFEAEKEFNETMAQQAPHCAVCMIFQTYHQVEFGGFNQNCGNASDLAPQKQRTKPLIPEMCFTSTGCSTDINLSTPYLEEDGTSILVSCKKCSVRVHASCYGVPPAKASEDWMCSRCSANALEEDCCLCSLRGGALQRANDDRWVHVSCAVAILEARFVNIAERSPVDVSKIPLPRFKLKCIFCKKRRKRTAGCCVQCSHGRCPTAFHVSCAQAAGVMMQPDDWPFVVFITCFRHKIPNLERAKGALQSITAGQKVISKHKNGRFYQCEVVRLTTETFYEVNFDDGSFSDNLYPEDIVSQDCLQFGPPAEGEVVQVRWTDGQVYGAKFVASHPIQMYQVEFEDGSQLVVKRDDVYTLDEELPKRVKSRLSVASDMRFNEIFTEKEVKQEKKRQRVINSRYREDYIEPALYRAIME
Method in brief: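 KDM4A mutant demethylation of H3K9me3 peptide, read by MALDI-MS and expressed as % inhibition of demethylase activity, with wild type and the four active-site mutants run under the same conditions. The 2KG cofactor was cut from the 1 mM of the initial activity assay to 50 μM, about 3–4-fold above the enzymes' 2KG KM. KM came from an FDH/NAD+-coupled NADH fluorescence assay.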

[2] = target: T2, wild type KDM4A (Homo sapiens, UniProt O75164); test: MALDI demethylase assay, H3K9me3 substrate peptide, wild type enzyme; format: biochemical
T2 sequence (O75164 1-1064): T1 sequence (O75164 1-1064 S288A) with A288S

[3] = 100 μM compound, 50 μM 2KG, MALDI-MS
[4] = scaffold test under the optimized assay conditions (50 μM 2KG), Figure S7

| SMILES | inhibition of demethylase activity [1, 3] | inhibition of demethylase activity [1, 4] | inhibition of demethylase activity [2, 3] | inhibition of demethylase activity [2, 4] |
| --- | --- | --- | --- | --- |
| O=C(O)CNC(=O)C(=O)O [compound 2, N-oxalylglycine] | significantly inhibited | inhibited | significantly inhibited | inhibited |
| O=C(O)c1ccc(O)c2ncccc12 [IOX1, 5-carboxy-8-hydroxyquinone] |  | inhibited |  | inhibited |
